Legend:
Mus musculus [1] = experiment: Hypoglycemic activity in 12 hrs fasted ICR mouse assessed as reduction in blood glucose AUC (0 to 6 hrs) at 10 mg/kg, ip measured after 6 hrs; format: functional; parameters: scale not given: the % may be the effect or the level left
How it was run: (§1)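 Male ICR mice (n = 4 per group), fasted 12 h with food withheld throughout. Single ip dose in 10% ricinus oil in water; vehicle and metformin 250 mg/kg as controls. Tail-vein glucose by glucometer at 0, 1, 2, 4 and 6 h; AUC over 0−6 h calculated.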

Hepatocyte = experiment: Cytotoxicity in ICR mouse serum starved primary hepatocytes assessed as reduction in cell viability at 50 to 300 uM; format: toxicity, cell-based; conditions: dose 50-300 µM
Mus musculus [2] = experiment: Hypoglycemic activity in 12 hrs fasted ICR mouse assessed as reduction in blood glucose AUC (0 to 6 hrs) at 30 mg/kg, ip measured after 6 hrs; format: functional; parameters: scale not given: the % may be the effect or the level left; how it was run: as §1
[3] = target: Tyrosine-protein kinase BTK (Homo sapiens) (UniProt Q06187); experiment: Inhibition of BTK (unknown origin) at 300 uM measured after 40 mins in presence of ATP by luminescence assay relative to control
Tyrosine-protein kinase BTK (Homo sapiens), sequence (Q06187 whole entry): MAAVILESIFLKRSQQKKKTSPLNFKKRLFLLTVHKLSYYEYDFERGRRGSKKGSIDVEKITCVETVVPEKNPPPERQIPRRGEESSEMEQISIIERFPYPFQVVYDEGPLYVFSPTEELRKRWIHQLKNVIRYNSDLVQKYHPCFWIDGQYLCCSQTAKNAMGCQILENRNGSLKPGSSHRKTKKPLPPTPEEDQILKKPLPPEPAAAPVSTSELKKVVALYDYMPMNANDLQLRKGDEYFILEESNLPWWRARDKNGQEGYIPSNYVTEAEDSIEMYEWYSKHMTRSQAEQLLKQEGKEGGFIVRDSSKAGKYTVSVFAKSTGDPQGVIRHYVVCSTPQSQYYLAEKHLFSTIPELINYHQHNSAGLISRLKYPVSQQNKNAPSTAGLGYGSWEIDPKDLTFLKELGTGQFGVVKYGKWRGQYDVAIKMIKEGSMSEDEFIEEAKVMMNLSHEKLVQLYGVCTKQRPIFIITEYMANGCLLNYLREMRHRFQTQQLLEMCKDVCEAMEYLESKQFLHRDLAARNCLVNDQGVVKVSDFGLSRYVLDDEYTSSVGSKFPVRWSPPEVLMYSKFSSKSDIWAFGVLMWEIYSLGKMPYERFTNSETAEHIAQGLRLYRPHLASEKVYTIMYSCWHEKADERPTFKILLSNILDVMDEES
How it was run: (§2)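 Kinase reaction (50 μL): 40 mM Tris pH 7.4, 10 mM MgCl2, 0.1 mg/mL BSA, 1 mM DTT, 10 μM ATP, kinase and substrate, with 1% final DMSO. Run 40 min at 30 °C. Residual ATP read by Kinase-Glo Plus luminescence, inversely related to kinase activity.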

[4] = target: T1, Fructose-1,6-bisphosphatase 1 (Homo sapiens, UniProt P09467); experiment: Inhibition of human FBPase expressed Escherichia coli BL21 in by malachite green dye based spectrophotometry
T1 sequence (P09467 whole entry): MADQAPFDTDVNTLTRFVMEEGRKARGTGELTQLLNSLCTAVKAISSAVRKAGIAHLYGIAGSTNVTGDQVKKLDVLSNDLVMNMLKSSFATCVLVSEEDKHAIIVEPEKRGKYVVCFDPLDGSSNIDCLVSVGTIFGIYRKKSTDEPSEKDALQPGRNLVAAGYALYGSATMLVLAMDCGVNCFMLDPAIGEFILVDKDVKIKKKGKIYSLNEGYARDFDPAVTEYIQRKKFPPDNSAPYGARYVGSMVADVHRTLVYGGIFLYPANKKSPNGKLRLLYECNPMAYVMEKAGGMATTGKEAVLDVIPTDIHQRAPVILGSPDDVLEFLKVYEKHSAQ
How it was run: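 His-tagged human liver FBPase expressed in E. coli BL21(DE3) and purified by Ni affinity. Phosphate released from FBP complexed with ammonium molybdate/malachite green and read at 620 nm against a KH2PO4 standard curve (2−60 μM). Initial rates at saturating substrate, fixed effector and varied inhibitor fitted to the Hill equation for IC50.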

[5] = Half life of the compound in buffer; format: physicochemical
How it was run: (§3)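 Electrophile (20 μmol) incubated at 37 °C either in pH 7.4 buffer, or in DMSO-d6/D2O (5:1), with or without glutathione. Decay followed by 1H NMR kinetics. First-order rate constant kpseudo-1st taken from ln[electrophile] versus time; t1/2 = 0.693/(60×k), in min.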

[6] = target: T2, Tyrosine-protein kinase JAK3 (Homo sapiens) (UniProt P52333); experiment: Inhibition of JAK3 (unknown origin) at 300 uM measured after 40 mins in presence of ATP by luminescence assay relative to control; how it was run: as §2
T2 sequence (whole entry): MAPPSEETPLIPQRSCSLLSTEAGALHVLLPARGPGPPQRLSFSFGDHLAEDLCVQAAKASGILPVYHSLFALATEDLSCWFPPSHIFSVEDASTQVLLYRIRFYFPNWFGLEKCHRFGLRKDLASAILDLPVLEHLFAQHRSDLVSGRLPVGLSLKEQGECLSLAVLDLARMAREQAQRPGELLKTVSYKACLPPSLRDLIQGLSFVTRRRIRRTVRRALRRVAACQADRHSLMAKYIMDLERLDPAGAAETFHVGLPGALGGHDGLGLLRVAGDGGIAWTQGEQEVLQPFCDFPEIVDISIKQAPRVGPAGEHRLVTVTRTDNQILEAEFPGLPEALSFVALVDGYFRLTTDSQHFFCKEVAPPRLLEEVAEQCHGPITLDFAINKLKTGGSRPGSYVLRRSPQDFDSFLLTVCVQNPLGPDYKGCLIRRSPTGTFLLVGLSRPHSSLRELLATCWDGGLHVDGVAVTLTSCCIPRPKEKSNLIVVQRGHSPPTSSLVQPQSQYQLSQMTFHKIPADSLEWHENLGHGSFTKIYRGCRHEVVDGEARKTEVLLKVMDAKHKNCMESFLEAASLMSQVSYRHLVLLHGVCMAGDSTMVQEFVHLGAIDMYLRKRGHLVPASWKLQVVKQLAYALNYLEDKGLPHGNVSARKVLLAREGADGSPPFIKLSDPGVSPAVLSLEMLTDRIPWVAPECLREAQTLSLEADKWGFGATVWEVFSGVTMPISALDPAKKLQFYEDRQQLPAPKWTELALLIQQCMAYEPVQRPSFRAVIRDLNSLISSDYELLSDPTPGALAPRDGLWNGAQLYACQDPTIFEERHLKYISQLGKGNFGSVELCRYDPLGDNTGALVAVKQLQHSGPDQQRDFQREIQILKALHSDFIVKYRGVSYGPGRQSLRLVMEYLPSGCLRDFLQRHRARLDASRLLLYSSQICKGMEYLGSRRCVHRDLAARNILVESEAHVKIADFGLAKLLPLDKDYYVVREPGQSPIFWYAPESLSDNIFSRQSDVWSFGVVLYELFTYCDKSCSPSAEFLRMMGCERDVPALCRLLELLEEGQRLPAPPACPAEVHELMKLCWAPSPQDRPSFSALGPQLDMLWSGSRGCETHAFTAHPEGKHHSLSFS

Homo sapiens = organism: Homo sapiens; experiment: Selectivity ratio of IC50 for human FBPase to IC50 for recombinant ALDOC (unknown origin)
How it was run: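 Aldolase (ALDOA/B/C) IC50 by NADH-coupled assay: enzyme plus serial compound dilutions, 0.41 mM NADH and TPI in 0.1 M Tris pH 7.4/0.2 M K-acetate, 3 min at 37 °C. Started with FBP and […], A340 read every 30 s for 6 min. Ratios against the FBPase IC50 from malachite green phosphate assay (620 nm).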

[7] = Half life of the compound in GSH; format: physicochemical; conditions: GSH (glutathione); how it was run: as §3

- inhibition [3]: < 50%
- IC50 [4]: 3.4 µM
- half-life [5]: > 167 h
- inhibition [6]: < 50%
- Ratio IC50 (Homo sapiens): > 25
- half-life [7]: 1.02 h
SMILES: O=C(NCc1ccccc1)N1C(=O)c2ccccc2S1(=O)=O
- Activity (Mus musculus [1]): 15.3%
- Activity (Hepatocyte): Non-Toxic
- Activity (Mus musculus [2]): 42.4%
